The record followed here is ChEMBL document CHEMBL1144257, “5-Chloroindoloyl glycine amide inhibitors of glycogen phosphorylase: synthesis, in vitro, in vivo, and X-ray crystallographic characterization” (Bioorg Med Chem Lett, 2005).

Each structure is given as a SMILES string. Bounds are passed on as bounds.

The test system of the first assay is SK-HEP1. Briefly: Inhibitory concentration against human SK-Hep-1 cells (hepatoma cell line). The assay is classed as functional, cell-based.
Details: not given
Put shortly:
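SK-HEP-1 cells carrying pre-labeled ¹⁴C-glycogen, with phosphorylase activated by forskolin. Glycogenolysis is the ¹⁴C-glycogen (dpm) difference between basal and forskolin-treated cells. Inhibition is expressed as percent of forskolin-induced glycogenolysis in DMSO controls. IC50 from a 6-point curve (0.1–30μM), triplicate points, mean of ≥2 independent experiments where repeated.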
Usually IC50 stands for the midpoint of a concentration-inhibition curve. A higher IC50 goes with weaker potency in that assay. On to `COCCN(C(=O)CNC(=O)c1cc2cc(Cl)ccc2[nH]1)C1CCCC1`, for which the IC50 was 1500 nM.

On to `CCCN(CCO)C(=O)CNC(=O)c1cc2cc(Cl)ccc2[nH]1`, for which the half-maximal inhibitory concentration (IC50) stood at 490 nM.

Take `O=C(NCC(=O)N(CCOCCO)C1CCCC1)c1cc2cc(Cl)ccc2[nH]1`: half-maximal inhibition (IC50) required 3800 nM.

Molecule `O=C(NCC(=O)N(CC(O)CO)C1CCCC1)c1cc2cc(Cl)ccc2[nH]1` (stereo not given) came in with an IC50 of 1300 nM.

Molecule `O=C(NCC(=O)N(CCO)C1CCOCC1)c1cc2cc(Cl)ccc2[nH]1` came in with an IC50 of 1400 nM.

`O=C(NCC(=O)N(CCO)C1CCCC1)c1cc2cc(Cl)ccc2[nH]1`: 140 nM corresponded to half-maximal inhibition (IC50).

In turn, `O=C(NCC(=O)N(CCCO)C1CCCC1)c1cc2cc(Cl)ccc2[nH]1` gave an IC50 of 760 nM.

`O=C(NCC(=O)N(CCO)C1CCC1)c1cc2cc(Cl)ccc2[nH]1` registered an IC50 of 2000 nM.

`CC(O)(CO)CN(C(=O)CNC(=O)c1cc2cc(Cl)ccc2[nH]1)C1CCCC1` (stereo not given) registered an IC50 of 2400 nM.

`O=C(NCC(=O)N(CCO)c1ccccc1)c1cc2cc(Cl)ccc2[nH]1` had a half-inhibitory concentration (IC50) of 270 nM.

As for `O=C(NCC(=O)N(CCO)CC1CC1)c1cc2cc(Cl)ccc2[nH]1`, the IC50 came to 1500 nM.

Consider `CN(C)C(=O)[C@H](O)[C@H](Cc1ccccc1)NC(=O)c1cc2cc(Cl)ccc2[nH]1`, for which half-maximal inhibition (IC50) required 1500 nM.

`CN(C(=O)CNC(=O)c1cc2cc(Cl)ccc2[nH]1)C1CCCC1` displayed an IC50 of 1700 nM.

As to `CC(C)N(CCO)C(=O)CNC(=O)c1cc2cc(Cl)ccc2[nH]1`, it took 3400 nM to reach half-maximal inhibition (IC50).

`CN(Cc1ccccc1)C(=O)CNC(=O)c1cc2cc(Cl)ccc2[nH]1`: the IC50 was above 10000 nM.

With `CCCCN(CCO)C(=O)CNC(=O)c1cc2cc(Cl)ccc2[nH]1`, the IC50 stood at 1000 nM.

Molecule `CC(C)(O)CN(C(=O)CNC(=O)c1cc2cc(Cl)ccc2[nH]1)C1CCCC1` gave an IC50 of 1400 nM.

For the molecule `CC(C)CN(CCO)C(=O)CNC(=O)c1cc2cc(Cl)ccc2[nH]1`, half-maximal inhibition (IC50) was put at 2500 nM.

For `O=C(NCC(=O)N(CCO)C1CCCCC1)c1cc2cc(Cl)ccc2[nH]1`, the IC50 was found to be 710 nM.

`CN(C(=O)CNC(=O)c1cc2cc(Cl)ccc2[nH]1)C1CCCCC1` showed an IC50 of 1400 nM.

With `N#CCN(C(=O)CNC(=O)c1cc2cc(Cl)ccc2[nH]1)C1CCCC1`, the IC50 was determined as 680 nM.

The target of a further assay is T1, Glycogen phosphorylase, liver form (Homo sapiens, UniProt P06737).
T1 sequence (P06737 whole entry): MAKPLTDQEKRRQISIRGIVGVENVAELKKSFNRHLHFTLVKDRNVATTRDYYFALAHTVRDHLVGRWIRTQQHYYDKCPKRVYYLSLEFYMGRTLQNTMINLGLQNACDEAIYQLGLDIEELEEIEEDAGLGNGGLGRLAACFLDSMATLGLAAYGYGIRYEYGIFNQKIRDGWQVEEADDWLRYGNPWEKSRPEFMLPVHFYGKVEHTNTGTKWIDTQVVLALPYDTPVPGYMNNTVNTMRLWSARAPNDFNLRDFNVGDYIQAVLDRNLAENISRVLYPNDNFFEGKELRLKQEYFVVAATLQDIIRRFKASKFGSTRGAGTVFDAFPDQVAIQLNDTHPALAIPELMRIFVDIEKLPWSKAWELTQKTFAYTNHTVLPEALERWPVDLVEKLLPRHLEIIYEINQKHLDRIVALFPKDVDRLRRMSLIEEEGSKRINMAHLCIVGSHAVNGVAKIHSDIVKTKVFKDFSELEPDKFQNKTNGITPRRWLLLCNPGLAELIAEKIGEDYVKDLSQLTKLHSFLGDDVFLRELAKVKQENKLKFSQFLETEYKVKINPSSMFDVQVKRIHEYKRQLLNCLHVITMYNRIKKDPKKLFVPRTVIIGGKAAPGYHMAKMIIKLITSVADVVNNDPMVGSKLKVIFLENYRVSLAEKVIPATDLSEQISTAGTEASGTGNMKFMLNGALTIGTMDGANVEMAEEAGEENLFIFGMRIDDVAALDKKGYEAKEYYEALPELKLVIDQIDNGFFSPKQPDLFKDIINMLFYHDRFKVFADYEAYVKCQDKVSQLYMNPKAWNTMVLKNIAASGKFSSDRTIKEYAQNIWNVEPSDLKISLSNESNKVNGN
Briefly: (§1) Inhibitory concentration against glycogen phosphorylase.
Details: not given
For `COCCN(C(=O)CNC(=O)c1cc2cc(Cl)ccc2[nH]1)C1CCCC1`, the IC50 came to 200 nM.

Turning to `CCCN(CCO)C(=O)CNC(=O)c1cc2cc(Cl)ccc2[nH]1`, the IC50 turned out to be 150 nM.

`O=C(NCC(=O)N(CCOCCO)C1CCCC1)c1cc2cc(Cl)ccc2[nH]1` showed an IC50 of 230 nM.

In turn, `O=C(NCC(=O)N(CC(O)CO)C1CCCC1)c1cc2cc(Cl)ccc2[nH]1` (stereo not given) displayed a half-inhibitory concentration (IC50) of 54 nM.

`O=C(NCC(=O)N(CCO)C1CCOCC1)c1cc2cc(Cl)ccc2[nH]1` displayed an IC50 of 250 nM.

In the case of `O=C(NCC(=O)N(CCO)C1CCCC1)c1cc2cc(Cl)ccc2[nH]1`, half-maximal inhibition (IC50) required 57 nM.

On to `O=C(NCC(=O)N(CCCO)C1CCCC1)c1cc2cc(Cl)ccc2[nH]1`, for which the IC50 came to 42 nM.

Take `O=C(NCC(=O)N(CCO)C1CCC1)c1cc2cc(Cl)ccc2[nH]1`: it took 130 nM to reach half-maximal inhibition (IC50).

In the case of `CC(O)(CO)CN(C(=O)CNC(=O)c1cc2cc(Cl)ccc2[nH]1)C1CCCC1` (stereo not given), it took 83 nM to reach half-maximal inhibition (IC50).

Turning to `O=C(NCC(=O)N(CCO)c1ccccc1)c1cc2cc(Cl)ccc2[nH]1`, the IC50 came to 120 nM.

Turning to `O=C(NCC(=O)N(CCO)CC1CC1)c1cc2cc(Cl)ccc2[nH]1`, the IC50 was 160 nM.

In turn, `CN(C(=O)CNC(=O)c1cc2cc(Cl)ccc2[nH]1)C1CCCC1` came in with an IC50 of 55 nM.

In turn, `CC(C)N(CCO)C(=O)CNC(=O)c1cc2cc(Cl)ccc2[nH]1` yielded an IC50 of 210 nM.

As for `CN(Cc1ccccc1)C(=O)CNC(=O)c1cc2cc(Cl)ccc2[nH]1`, 550 nM corresponded to half-maximal inhibition (IC50).

`CCCCN(CCO)C(=O)CNC(=O)c1cc2cc(Cl)ccc2[nH]1` yielded an IC50 of 120 nM.

`CC(C)(O)CN(C(=O)CNC(=O)c1cc2cc(Cl)ccc2[nH]1)C1CCCC1` gave an IC50 of 150 nM.

Regarding `CC(C)CN(CCO)C(=O)CNC(=O)c1cc2cc(Cl)ccc2[nH]1`, the IC50 is 180 nM.

The molecule `O=C(NCC(=O)N(CCO)C1CCCCC1)c1cc2cc(Cl)ccc2[nH]1` gave an IC50 of 99 nM.

As for `CN(C(=O)CNC(=O)c1cc2cc(Cl)ccc2[nH]1)C1CCCCC1`, 150 nM corresponded to half-maximal inhibition (IC50).

Molecule `N#CCN(C(=O)CNC(=O)c1cc2cc(Cl)ccc2[nH]1)C1CCCC1` displayed an IC50 of 30 nM.

The species entered for another assay is Mus musculus. Briefly: Percentage of glucose lowering after 3h at minimum effective dose in mouse. The assay is classed as functional.
Details: not given
Put shortly:
(§2)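 Fed diabetic ob/ob mice, oral dosing in neat PEG400, starting at […] and then at successively lower doses. Plasma glucose measured 3h post-dose. Lowering is expressed as percent decrease versus vehicle-treated controls within the same experiment, with significance by unpaired t-test on group mean glucose. MED is the lowest dose giving reduction.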
Turning to `O=C(NCC(=O)N(CCO)C1CCOCC1)c1cc2cc(Cl)ccc2[nH]1`, the Activity is 27%.

In the case of `O=C(NCC(=O)N(CCO)C1CCCC1)c1cc2cc(Cl)ccc2[nH]1`, the Activity amounted to 25%.

In turn, `O=C(NCC(=O)N(CCO)C1CCC1)c1cc2cc(Cl)ccc2[nH]1` had an Activity of 30%.

Molecule `CN(C)C(=O)[C@H](O)[C@H](Cc1ccccc1)NC(=O)c1cc2cc(Cl)ccc2[nH]1` came in with an Activity of 32%.

Molecule `CN(C(=O)CNC(=O)c1cc2cc(Cl)ccc2[nH]1)C1CCCC1` gave an Activity of 36%.

`CC(C)(O)CN(C(=O)CNC(=O)c1cc2cc(Cl)ccc2[nH]1)C1CCCC1` returned an Activity of 30%.

`CC(C)CN(CCO)C(=O)CNC(=O)c1cc2cc(Cl)ccc2[nH]1` displayed an Activity of 25%.

`N#CCN(C(=O)CNC(=O)c1cc2cc(Cl)ccc2[nH]1)C1CCCC1` came in with an Activity of 40%.

Another assay addresses T1, Glycogen phosphorylase, liver form. The description is as §1.
Details: not given
Summed up: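 Recombinant human liver GPa (50ng), run in the glycogen-synthesis direction at 22°C. Compounds added in 14% DMSO before enzyme. Released phosphate read at 620nm with malachite green/molybdate in HCl after 20min. IC50 from triplicate dose-response curves, mean of ≥3 determinations (≥2 if >500 nM).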
Turning to `O=C(NCC(=O)N(CCOc1ccccc1)C1CCCC1)c1cc2cc(Cl)ccc2[nH]1`, the IC50 was 1400 nM.

The subject of the next assay is Mus musculus. Briefly: In-vivo minimum effective dose (MED) for reduction of plasma glucose in mouse after 3 hours. The class given is functional. Particulars: read-out: MED. Put shortly: as §2
`COCCN(C(=O)CNC(=O)c1cc2cc(Cl)ccc2[nH]1)C1CCCC1`: the minimal effective dose is above 10 mg/kg.

Turning to `CCCN(CCO)C(=O)CNC(=O)c1cc2cc(Cl)ccc2[nH]1`, the minimal effective dose is above 25 mg/kg.

In the case of `O=C(NCC(=O)N(CCOCCO)C1CCCC1)c1cc2cc(Cl)ccc2[nH]1`, the minimal effective dose is above 10 mg/kg.

`O=C(NCC(=O)N(CC(O)CO)C1CCCC1)c1cc2cc(Cl)ccc2[nH]1` (stereo not given): the minimal effective dose came out at 10 mg/kg.

On to `O=C(NCC(=O)N(CCO)C1CCOCC1)c1cc2cc(Cl)ccc2[nH]1`, for which the minimal effective dose was determined as 5 mg/kg.

Regarding `O=C(NCC(=O)N(CCO)C1CCCC1)c1cc2cc(Cl)ccc2[nH]1`, the minimal effective dose stood at 5 mg/kg.

As for `O=C(NCC(=O)N(CCCO)C1CCCC1)c1cc2cc(Cl)ccc2[nH]1`, the minimal effective dose is above 10 mg/kg.

Regarding `O=C(NCC(=O)N(CCO)C1CCC1)c1cc2cc(Cl)ccc2[nH]1`, the minimal effective dose turned out to be 25 mg/kg.

In the case of `CC(O)(CO)CN(C(=O)CNC(=O)c1cc2cc(Cl)ccc2[nH]1)C1CCCC1` (stereo not given), the minimal effective dose was above 10 mg/kg.

`O=C(NCC(=O)N(CCO)c1ccccc1)c1cc2cc(Cl)ccc2[nH]1`: the minimal effective dose was above 10 mg/kg.

Regarding `O=C(NCC(=O)N(CCO)CC1CC1)c1cc2cc(Cl)ccc2[nH]1`, the minimal effective dose was above 10 mg/kg.

For `CN(C)C(=O)[C@H](O)[C@H](Cc1ccccc1)NC(=O)c1cc2cc(Cl)ccc2[nH]1`, the minimal effective dose amounted to 25 mg/kg.

For `CN(C(=O)CNC(=O)c1cc2cc(Cl)ccc2[nH]1)C1CCCC1`, the minimal effective dose amounted to 10 mg/kg.

As to `CC(C)N(CCO)C(=O)CNC(=O)c1cc2cc(Cl)ccc2[nH]1`, the minimal effective dose was above 10 mg/kg.

As for `CCCCN(CCO)C(=O)CNC(=O)c1cc2cc(Cl)ccc2[nH]1`, the minimal effective dose is above 10 mg/kg.

For the molecule `CC(C)(O)CN(C(=O)CNC(=O)c1cc2cc(Cl)ccc2[nH]1)C1CCCC1`, the minimal effective dose came out at 10 mg/kg.

In the case of `CC(C)CN(CCO)C(=O)CNC(=O)c1cc2cc(Cl)ccc2[nH]1`, the minimal effective dose was 25 mg/kg.

For `O=C(NCC(=O)N(CCO)C1CCCCC1)c1cc2cc(Cl)ccc2[nH]1`, the minimal effective dose was above 10 mg/kg.

`CN(C(=O)CNC(=O)c1cc2cc(Cl)ccc2[nH]1)C1CCCCC1`: the minimal effective dose was above 10 mg/kg.

For the molecule `N#CCN(C(=O)CNC(=O)c1cc2cc(Cl)ccc2[nH]1)C1CCCC1`, the minimal effective dose is 10 mg/kg.
